These results are taken from ChEMBL document CHEMBL1140443, “Inhibitors of apoptosis in lymphocytes: synthesis and biological evaluation of compounds related to pifithrin-alpha” (J Med Chem, 2005).

The species named for experiment [1] is Mus musculus. As to the kind of experiment: Concentration required to inhibit dexamethasone-induced death of mice thymocytes. The class given is functional, organism-based. In outline:
(§1)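 Thymocytes from young C57Bl/6 mice, cultured at 37 °C in 5% CO2 in RPMI 1640 with 10% FBS and penicillin/streptomycin, plated at 10⁷ cells/mL. Cells were preincubated 30 min with graded compound concentrations (DMSO stock), then given 5 μM dexamethasone for 6 h. Cells were stained 30 min with 40 nM DiOC6 and 5 μg/mL PI and read by flow cytometry; DiOC6-high/PI-low cells were scored viable. EC50 was taken from a nonlinear one-site fit, with its 95% confidence interval.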

For experiment [2], the species on record is Mus musculus. The experiment can be described thus: Average percent survival of C57Bl/6 mice thymocytes from Dexamethasone (5 uM) induced apoptosis at 10 uM.
A short description of experiment [3]: Concentration for 95% confidence interval (CI) in dexamethasone-induced mice thymocytes; range 4.08-8.01 uM. The class given is functional, Mus musculus. The essentials: as §1
The nature of experiment [4]: Concentration for 95% confidence interval (CI) in dexamethasone-induced mice thymocytes; range 1.51-2.24 uM. It counts as functional, Mus musculus. The essentials:
as §1

A short description of experiment [5]: Concentration for 95% confidence interval (CI) in dexamethasone-induced mice thymocytes; range 1.76-2.98 uM. The class given is functional, Mus musculus. In outline: as §1
Experiment [6] in a line: Concentration for 95% confidence interval (CI) in dexamethasone-induced mice thymocytes; range 0.94-1.82 uM. The class given is functional, Mus musculus. In outline:
as §1

Experiment [7] can be described thus: Concentration for 95% confidence interval (CI) in dexamethasone-induced mice thymocytes; range 3.45-4.69 uM. The class given is functional, Mus musculus. The essentials: as §1
Experiment [8] in a line: Concentration for 95% confidence interval (CI) in dexamethasone-induced mice thymocytes; range 0.11-1.08 uM. The class given is functional, Mus musculus. In outline:
as §1

In turn, `N=c1sc2c(n1CC(=O)c1ccccc1Cl)CCCC2` displayed a 50% effective concentration (EC50) in the experiment filed under Mus musculus [1] of 5720 nM. In the experiment filed under Mus musculus [2], this compound came in with a Survival of 65%. In experiment [3], this compound returned a CI of 8.01 µM.

In the experiment listed under Mus musculus [1], `CCN(CC)c1ccc(C(=O)Cn2c3c(sc2=N)CCCC3)cc1` displayed a concentration for a half-maximal effect (EC50) of 1840 nM. The same compound showed a Survival in the experiment filed under Mus musculus [2] of 70%. Further, in experiment [4], the CI amounted to 2.24 µM.

`N=c1sc2c(n1CC(=O)c1ccc(-c3ccccc3)cc1)CCCC2` gave an EC50 in the experiment filed under Mus musculus [1] of 2290 nM. The same compound showed a Survival in the experiment listed under Mus musculus [2] of 65%. Further, the CI in experiment [5] was 2.98 µM.

In the case of `N=c1sc2c(n1CC(=O)c1ccc(N3CCCC3)cc1)CCCC2`, the response in the experiment filed under Mus musculus [1] was half-maximal at 1310 nM (EC50). This compound displayed a Survival in the experiment listed under Mus musculus [2] of 77%. In addition, the CI in experiment [6] came out at 1.82 µM.

With `c1ccc2cc(-c3ccc(-c4cn5c(n4)sc4ccccc45)cc3)ccc2c1`, in the experiment filed under Mus musculus [1], the EC50 came out at 4020 nM. The Survival in the experiment filed under Mus musculus [2] is on record as 75%. In experiment [7], the CI was determined as 4.69 µM.

`c1ccc2c(c1)sc1nc(-c3ccc(N4CCCC4)cc3)cn12`: the midpoint of the response in the experiment filed under Mus musculus [1], the EC50, lay at 350 nM. Besides, in experiment [8], the CI came to 1.08 µM. The Survival in the experiment filed under Mus musculus [2] is recorded as 78%.

In general, EC50 refers to the midpoint of the concentration-response curve. A low value points to higher potency in that assay.
